What was measured:
[1] = target: Epidermal growth factor receptor (Homo sapiens) (UniProt P00533); assay: Inhibition of wild-type human partial length EGFR (R669 to V1011 residues) expressed in Escherichia coli BL21 assessed as residual activity at 1000 nM after 30 mins by Kinomescan method relative to control
[2] = target: Mitogen-activated protein kinase 7 (Homo sapiens) (UniProt Q13164); assay: Inhibition of wild-type human partial length ERK5 (M1 to A409 residues) expressed in Escherichia coli BL21 assessed as residual activity at 1000 nM after 30 mins by Kinomescan method relative to control
[3] = target: 3-phosphoinositide-dependent protein kinase 1 (Homo sapiens) (UniProt O15530); assay: Inhibition of wild-type human full length PDPK1 (M1 to Q556 residues) expressed in Escherichia coli BL21 assessed as residual activity at 1000 nM after 30 mins by Kinomescan method relative to control
In short: (§1)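 Single-concentration screen at 1 µM across a 456-kinase KINOMEscan panel. The read-out is Percent Control for each kinase.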

[4] = tested on: Mast/stem cell growth factor receptor Kit (Homo sapiens), P10721 [V559D,T670I]; assay: Inhibition of human partial length KIT V559D/T670I double mutant (Y545 to D952 residues) expressed in Escherichia coli BL21 assessed as residual activity at 1000 nM after 30 mins by Kinomescan method relative to control
In short: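 KINOMEscan binding panel of 456 kinases, with the test compound at a single concentration of 1 µM. Read-out is Percent Control.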

[5] = target: Serine/threonine-protein kinase Sgk1 (Homo sapiens) (UniProt O00141); assay: Inhibition of wild-type human partial length SGK (I60 to L431 residues) expressed in HEK293 cells assessed as residual activity at 1000 nM after 30 mins by Kinomescan method relative to control; format: cell-based
[6] = target: Serine/threonine-protein kinase VRK2 (Homo sapiens) (UniProt Q86Y07); assay: Inhibition of wild-type human partial length VRK2 (M1 to T336 residues) expressed in HEK293 cells assessed as residual activity at 1000 nM after 30 mins by Kinomescan method relative to control; format: cell-based
Chain of Serine/threonine-protein kinase VRK2 (Homo sapiens) (Q86Y07 whole entry, the tested form may be a part): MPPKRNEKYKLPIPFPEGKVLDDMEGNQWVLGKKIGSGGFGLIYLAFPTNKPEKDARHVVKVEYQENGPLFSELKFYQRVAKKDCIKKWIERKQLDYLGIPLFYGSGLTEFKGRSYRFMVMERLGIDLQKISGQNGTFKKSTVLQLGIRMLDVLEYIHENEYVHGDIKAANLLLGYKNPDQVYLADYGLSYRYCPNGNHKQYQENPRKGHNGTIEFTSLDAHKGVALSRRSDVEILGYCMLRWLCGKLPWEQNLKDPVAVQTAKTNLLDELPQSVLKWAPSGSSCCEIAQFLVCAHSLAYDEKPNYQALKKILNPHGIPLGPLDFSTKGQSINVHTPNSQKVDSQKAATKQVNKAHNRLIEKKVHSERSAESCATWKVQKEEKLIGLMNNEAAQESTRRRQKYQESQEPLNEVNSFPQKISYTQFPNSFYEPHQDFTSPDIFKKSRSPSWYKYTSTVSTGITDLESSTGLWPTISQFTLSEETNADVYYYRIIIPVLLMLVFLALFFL

[7] = target: Eukaryotic translation initiation factor 2-alpha kinase 1 (Homo sapiens) (UniProt Q9BQI3); assay: Inhibition of wild-type human partial length EIF2AK1 (Q147 to E603 residues) expressed in HEK293 cells assessed as residual activity at 1000 nM after 30 mins by Kinomescan method relative to control; format: cell-based
Chain of Eukaryotic translation initiation factor 2-alpha kinase 1 (Homo sapiens) (Q9BQI3 whole entry, the tested form may be a part): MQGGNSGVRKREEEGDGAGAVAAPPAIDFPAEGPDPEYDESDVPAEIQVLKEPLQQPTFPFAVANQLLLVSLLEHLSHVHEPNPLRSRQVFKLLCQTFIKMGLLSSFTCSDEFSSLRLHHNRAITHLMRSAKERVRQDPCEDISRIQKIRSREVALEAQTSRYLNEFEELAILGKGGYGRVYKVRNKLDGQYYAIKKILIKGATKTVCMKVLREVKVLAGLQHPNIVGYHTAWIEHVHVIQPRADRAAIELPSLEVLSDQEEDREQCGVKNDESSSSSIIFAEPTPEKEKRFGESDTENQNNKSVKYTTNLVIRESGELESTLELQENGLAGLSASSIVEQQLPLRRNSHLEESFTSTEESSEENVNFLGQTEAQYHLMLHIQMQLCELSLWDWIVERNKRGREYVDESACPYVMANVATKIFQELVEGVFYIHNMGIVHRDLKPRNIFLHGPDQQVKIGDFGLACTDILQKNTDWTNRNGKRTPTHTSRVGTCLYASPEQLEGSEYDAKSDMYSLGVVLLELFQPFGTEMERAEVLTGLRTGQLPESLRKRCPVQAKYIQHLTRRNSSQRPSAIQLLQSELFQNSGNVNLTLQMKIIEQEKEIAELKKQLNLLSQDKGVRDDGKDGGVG

[8] = tested on: Tyrosine-protein kinase ABL1 (Homo sapiens), P00519 [Q252H]; assay: Inhibition of human phosphorylated ABL1 Q252H mutant expressed in HEK293 cells assessed as residual activity at 1000 nM after 30 mins by Kinomescan method relative to control; format: cell-based
In short: (§2)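 Single-point screen at a fixed 1 µM, run within a 456-kinase DiscoveRx KINOMEscan panel. Each kinase's read-out is Percent Control, i.e. signal relative to a control without compound. Hits were scored by a Percent Control < 35 cut-off, and an S(35) selectivity score was calculated across the non-mutant kinases.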

[9] = target: 5'-AMP-activated protein kinase catalytic subunit alpha-1 (Homo sapiens) (UniProt Q13131); assay: Inhibition of wild-type human partial length AMPK alpha1 (M1 to E306 residues) expressed in Escherichia coli BL21 assessed as residual activity at 1000 nM after 30 mins by Kinomescan method relative to control
Chain of 5'-AMP-activated protein kinase catalytic subunit alpha-1 (Homo sapiens) (Q13131 whole entry, looked up, the tested form may be a part): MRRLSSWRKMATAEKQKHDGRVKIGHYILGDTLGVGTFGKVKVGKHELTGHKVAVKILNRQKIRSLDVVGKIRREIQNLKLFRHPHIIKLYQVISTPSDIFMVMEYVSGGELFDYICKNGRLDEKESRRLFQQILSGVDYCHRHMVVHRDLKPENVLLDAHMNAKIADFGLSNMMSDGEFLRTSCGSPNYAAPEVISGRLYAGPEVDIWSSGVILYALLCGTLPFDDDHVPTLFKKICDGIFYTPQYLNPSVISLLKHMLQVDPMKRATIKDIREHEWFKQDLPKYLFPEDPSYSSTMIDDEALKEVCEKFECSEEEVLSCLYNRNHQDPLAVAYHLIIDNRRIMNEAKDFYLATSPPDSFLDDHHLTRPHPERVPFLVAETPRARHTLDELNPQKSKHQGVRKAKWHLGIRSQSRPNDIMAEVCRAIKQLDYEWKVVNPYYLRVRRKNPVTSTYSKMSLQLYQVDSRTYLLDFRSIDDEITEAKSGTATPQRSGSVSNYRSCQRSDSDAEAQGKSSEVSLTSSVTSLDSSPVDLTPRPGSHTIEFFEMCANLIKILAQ

[10] = target: Wee1-like protein kinase (Homo sapiens) (UniProt P30291); assay: Inhibition of wild-type human partial length WEE1 (M291 to K575 residues) expressed in Escherichia coli BL21 assessed as residual activity at 1000 nM after 30 mins by Kinomescan method relative to control
[11] = target: Hepatocyte growth factor receptor (Homo sapiens) (UniProt P08581); assay: Inhibition of wild-type human partial length MET (D1010 to S1367 residues) expressed in Escherichia coli BL21 assessed as residual activity at 1000 nM after 30 mins by Kinomescan method relative to control
Chain of Hepatocyte growth factor receptor (Homo sapiens) (P08581 whole entry, the tested form may be a part): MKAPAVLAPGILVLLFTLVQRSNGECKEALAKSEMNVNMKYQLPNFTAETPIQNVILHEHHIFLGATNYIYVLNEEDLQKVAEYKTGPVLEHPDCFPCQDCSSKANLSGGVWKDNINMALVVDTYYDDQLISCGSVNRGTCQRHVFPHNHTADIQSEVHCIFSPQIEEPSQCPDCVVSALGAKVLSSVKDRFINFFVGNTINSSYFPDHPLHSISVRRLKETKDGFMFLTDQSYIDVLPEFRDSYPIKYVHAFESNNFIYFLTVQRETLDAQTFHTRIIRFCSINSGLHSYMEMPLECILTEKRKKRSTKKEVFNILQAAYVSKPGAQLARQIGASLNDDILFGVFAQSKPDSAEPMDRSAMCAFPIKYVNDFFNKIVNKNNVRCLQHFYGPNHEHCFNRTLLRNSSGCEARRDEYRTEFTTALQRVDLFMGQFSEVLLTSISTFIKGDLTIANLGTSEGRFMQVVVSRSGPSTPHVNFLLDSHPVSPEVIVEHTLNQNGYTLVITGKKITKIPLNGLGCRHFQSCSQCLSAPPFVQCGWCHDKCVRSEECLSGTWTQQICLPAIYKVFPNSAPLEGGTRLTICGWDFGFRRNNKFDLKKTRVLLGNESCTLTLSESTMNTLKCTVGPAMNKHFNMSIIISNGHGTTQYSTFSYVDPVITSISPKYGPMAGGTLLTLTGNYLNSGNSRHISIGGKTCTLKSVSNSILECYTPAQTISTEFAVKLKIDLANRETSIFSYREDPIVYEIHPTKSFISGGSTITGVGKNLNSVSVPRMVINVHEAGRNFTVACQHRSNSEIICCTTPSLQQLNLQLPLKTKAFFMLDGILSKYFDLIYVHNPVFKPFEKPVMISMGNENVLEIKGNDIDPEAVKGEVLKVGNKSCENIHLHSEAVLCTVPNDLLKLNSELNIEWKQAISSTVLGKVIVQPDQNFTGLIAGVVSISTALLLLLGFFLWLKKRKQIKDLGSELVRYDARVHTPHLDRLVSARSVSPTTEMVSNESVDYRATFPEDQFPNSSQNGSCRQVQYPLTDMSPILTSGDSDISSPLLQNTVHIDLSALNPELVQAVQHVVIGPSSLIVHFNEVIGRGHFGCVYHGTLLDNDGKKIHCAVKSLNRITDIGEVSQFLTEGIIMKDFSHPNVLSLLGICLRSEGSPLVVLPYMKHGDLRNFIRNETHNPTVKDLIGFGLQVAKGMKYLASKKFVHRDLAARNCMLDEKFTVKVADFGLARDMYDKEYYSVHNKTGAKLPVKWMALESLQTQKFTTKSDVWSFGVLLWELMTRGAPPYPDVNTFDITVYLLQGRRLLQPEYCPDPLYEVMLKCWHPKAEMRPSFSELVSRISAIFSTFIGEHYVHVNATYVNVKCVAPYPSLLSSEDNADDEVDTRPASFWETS

[12] = target: Calcium/calmodulin-dependent protein kinase type II subunit gamma (Homo sapiens) (UniProt Q13555); assay: Inhibition of wild-type human partial length CAMK2G (R9 to A303 residues) expressed in Escherichia coli BL21 assessed as residual activity at 1000 nM after 30 mins by Kinomescan method relative to control
[13] = target: Non-receptor tyrosine-protein kinase TYK2 (Homo sapiens) (UniProt P29597); assay: Inhibition of wild-type human partial length TYK2 JH2 pseudokinase domain (G556 to D888 residues) expressed in HEK293 cells assessed as residual activity at 1000 nM after 30 mins by Kinomescan method relative to control; format: cell-based
[14] = tested on: Tyrosine-protein kinase ABL1 (Homo sapiens), P00519 [F317L]; assay: Inhibition of human phosphorylated ABL1 F317L mutant (S229 to K512 residues) expressed in HEK293 cells assessed as residual activity at 1000 nM after 30 mins by Kinomescan method relative to control; format: cell-based; in short: as §2
[15] = target: Cyclin-dependent kinase 14 (Homo sapiens) (UniProt O94921); assay: Inhibition of wild-type human full length PFTK1 (M1 to H451 residues) expressed in Escherichia coli BL21 assessed as residual activity at 1000 nM after 30 mins by Kinomescan method relative to control; in short: as §1
Chain of Cyclin-dependent kinase 14 (Homo sapiens) (O94921 whole entry, the tested form may be a part): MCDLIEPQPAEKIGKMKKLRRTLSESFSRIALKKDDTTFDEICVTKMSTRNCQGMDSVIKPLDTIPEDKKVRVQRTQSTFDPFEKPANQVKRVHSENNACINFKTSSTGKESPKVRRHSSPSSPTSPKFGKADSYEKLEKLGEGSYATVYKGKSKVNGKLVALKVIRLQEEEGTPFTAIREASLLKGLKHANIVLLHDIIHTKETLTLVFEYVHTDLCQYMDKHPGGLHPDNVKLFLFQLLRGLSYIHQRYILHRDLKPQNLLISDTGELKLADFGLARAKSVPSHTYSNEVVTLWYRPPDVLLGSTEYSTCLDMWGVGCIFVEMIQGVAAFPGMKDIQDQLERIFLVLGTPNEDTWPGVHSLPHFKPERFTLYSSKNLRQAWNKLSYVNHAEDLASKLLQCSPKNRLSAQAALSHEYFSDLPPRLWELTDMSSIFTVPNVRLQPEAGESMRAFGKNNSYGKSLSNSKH

[16] = target: High affinity nerve growth factor receptor (Homo sapiens) (UniProt P04629); assay: Inhibition of wild-type human partial length TRKA (G475 to G790 residues) expressed in HEK293 cells assessed as residual activity at 1000 nM after 30 mins by Kinomescan method relative to control; format: cell-based
[17] = target: Ribosomal protein S6 kinase alpha-4 (Homo sapiens) (UniProt O75676); assay: Inhibition of wild-type human partial length N-terminal RPS6KA4 kinase domain 1 expressed in Escherichia coli BL21 assessed as residual activity at 1000 nM after 30 mins by Kinomescan method relative to control
Chain of Ribosomal protein S6 kinase alpha-4 (Homo sapiens) (O75676 whole entry, looked up, the tested form may be a part): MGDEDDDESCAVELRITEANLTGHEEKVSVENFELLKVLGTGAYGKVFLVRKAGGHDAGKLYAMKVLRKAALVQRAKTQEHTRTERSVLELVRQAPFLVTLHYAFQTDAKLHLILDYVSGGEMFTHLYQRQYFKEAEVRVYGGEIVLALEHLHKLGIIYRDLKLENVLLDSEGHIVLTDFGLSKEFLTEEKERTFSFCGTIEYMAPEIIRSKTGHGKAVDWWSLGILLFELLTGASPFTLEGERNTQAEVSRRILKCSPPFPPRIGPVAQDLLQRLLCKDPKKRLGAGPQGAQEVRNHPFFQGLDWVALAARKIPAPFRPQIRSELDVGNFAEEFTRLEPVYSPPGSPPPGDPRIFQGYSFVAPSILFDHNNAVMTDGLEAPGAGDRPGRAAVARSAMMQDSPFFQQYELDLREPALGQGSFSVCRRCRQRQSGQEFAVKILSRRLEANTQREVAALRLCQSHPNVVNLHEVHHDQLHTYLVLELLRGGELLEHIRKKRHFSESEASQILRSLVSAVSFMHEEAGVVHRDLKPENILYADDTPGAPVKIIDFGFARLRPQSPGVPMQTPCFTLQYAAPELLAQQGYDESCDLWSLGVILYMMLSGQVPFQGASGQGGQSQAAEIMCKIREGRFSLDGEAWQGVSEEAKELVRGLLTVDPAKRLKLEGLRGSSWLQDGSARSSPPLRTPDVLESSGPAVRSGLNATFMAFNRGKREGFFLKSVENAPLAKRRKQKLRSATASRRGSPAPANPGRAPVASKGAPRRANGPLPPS

[18] = target: Serine/threonine-protein kinase Sgk3 (Homo sapiens) (UniProt Q96BR1); assay: Inhibition of wild-type human partial length SGK3 (M119 to L496 residues) expressed in HEK293 cells assessed as residual activity at 1000 nM after 30 mins by Kinomescan method relative to control; format: cell-based
[19] = target: Dual specificity protein kinase CLK2 (Homo sapiens) (UniProt P49760); assay: Inhibition of wild-type human partial length CLK2 (D144 to R498 residues) expressed in Escherichia coli BL21 assessed as residual activity at 1000 nM after 30 mins by Kinomescan method relative to control
[20] = target: Uncharacterized serine/threonine-protein kinase SBK3 (Homo sapiens) (UniProt P0C264); assay: Inhibition of wild-type human partial length SgK110 (L22 to R329 residues) expressed in Escherichia coli BL21 assessed as residual activity at 1000 nM after 30 mins by Kinomescan method relative to control
Chain of Uncharacterized serine/threonine-protein kinase SBK3 (Homo sapiens) (P0C264 whole entry, the tested form may be a part): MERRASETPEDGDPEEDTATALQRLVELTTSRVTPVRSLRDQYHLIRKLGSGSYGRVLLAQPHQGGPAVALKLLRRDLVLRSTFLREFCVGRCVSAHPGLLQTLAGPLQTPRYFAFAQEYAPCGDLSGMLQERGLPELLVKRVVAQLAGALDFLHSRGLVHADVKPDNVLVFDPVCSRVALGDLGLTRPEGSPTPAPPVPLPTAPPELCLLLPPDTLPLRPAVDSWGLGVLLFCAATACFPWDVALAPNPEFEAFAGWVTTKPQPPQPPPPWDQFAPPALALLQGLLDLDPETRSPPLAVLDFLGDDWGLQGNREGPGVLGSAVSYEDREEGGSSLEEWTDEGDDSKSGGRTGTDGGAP

[21] = tested on: Mycobacterium tuberculosis; assay: Inhibition of wild-type Mycobacterium tuberculosis partial length PKNB (M1 to G279 residues) expressed in HEK293 cells assessed as residual activity at 1000 nM after 30 mins by Kinomescan method relative to control; format: cell-based; in short: as §2

COc1cc(OC)c(Cl)c(N2Cc3cnc(Nc4ccc(F)cc4)nc3N(C3CCN(C(=O)/C=C/CN(C)C)CC3)C2=O)c1Cl
Activity [1]: 91% | Activity [2]: 49% | Activity [3]: 67% | Activity [4]: 82% | Activity [5]: 100% | Activity [6]: 100% | Activity [7]: 100% | Activity [8]: 31% | Activity [9]: 96% | Activity [10]: 100% | Activity [11]: 96% | Activity [12]: 100% | Activity [13]: 95% | Activity [14]: 64% | Activity [15]: 92% | Activity [16]: 38% | Activity [17]: 97% | Activity [18]: 87% | Activity [19]: 100% | Activity [20]: 100% | Activity [21]: 100%

Reference: ChEMBL document CHEMBL4043093, “2-Oxo-3, 4-dihydropyrimido[4, 5-d]pyrimidinyl derivatives as new irreversible pan fibroblast growth factor receptor (FGFR) inhibitors” (Eur J Med Chem, 2017)
